This is a sample that favours compounds with a hit; in the whole collection about 1.8% have one here.
SKN-1 inh – blocks SKN-1 activity in C. elegans. C. elegans VP596 Pgst-4::GFP/RFP ratio, acrylamide-induced, 24 h. 0.49% of 360,000 active. inhibition, % at 21.8 µM. AID 624304;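 active = interference check ratio from 0.5 to 1.5 plus GFP to RFP signal ratio inhibition reaching or exceeding a fixed threshold, cut at about 30% in these data, passing the limit was not always enough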
iPSC survival up – hiPSC single-cell survival enhancement | survival enhancement, % at 20 µM | 0.044% of 360,000 active | ATPlite luminescence; 100% = ROCK inhibitor wells, 0% = DMSO | AID 602274; in the data active = survival enhancement above about 18%;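 also: cells exposed to compounds for 16 hours before the ATP read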
Tb MetRS inh – blocks T. brucei methionyl-tRNA synthetase activity; purified T. brucei MetRS, ATP depletion, Kinase-Glo luminescence; inhibition, % at 11.9 µM; 0.4% of 360,000 active;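 active = inhibition above a per-plate cutoff of the control wells' mean inhibition plus 3 SD, cut at about 5.5% in these data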;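 also: 0% = DMSO wells median and 100% = median of wells with control inhibitor compound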
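Dosing: 11.9 µM single point; system: parasite MetRS enzyme; technique: luminescence of leftover ATP; times: 15 min enzyme-compound preincubation, 2 h reaction, 10 min detection, 25 °C; replicates: each compound tested once; read-out basis: percent inhibition relative to median high and low control wells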
PREPL inhibitor – inhibitors of human prolyl oligopeptidase-like enzyme PREPL; 0.68% of 320,000 active; recombinant PREPL, fluorescence polarization activity-based probe; inhibition, % at 5.96 µM; Q4J6C6; in the data active = inhibition above about 43%;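 also: 0% = enzyme with DMSO and 100% = wells lacking enzyme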
Target sequence (Q4J6C6 whole entry, looked up): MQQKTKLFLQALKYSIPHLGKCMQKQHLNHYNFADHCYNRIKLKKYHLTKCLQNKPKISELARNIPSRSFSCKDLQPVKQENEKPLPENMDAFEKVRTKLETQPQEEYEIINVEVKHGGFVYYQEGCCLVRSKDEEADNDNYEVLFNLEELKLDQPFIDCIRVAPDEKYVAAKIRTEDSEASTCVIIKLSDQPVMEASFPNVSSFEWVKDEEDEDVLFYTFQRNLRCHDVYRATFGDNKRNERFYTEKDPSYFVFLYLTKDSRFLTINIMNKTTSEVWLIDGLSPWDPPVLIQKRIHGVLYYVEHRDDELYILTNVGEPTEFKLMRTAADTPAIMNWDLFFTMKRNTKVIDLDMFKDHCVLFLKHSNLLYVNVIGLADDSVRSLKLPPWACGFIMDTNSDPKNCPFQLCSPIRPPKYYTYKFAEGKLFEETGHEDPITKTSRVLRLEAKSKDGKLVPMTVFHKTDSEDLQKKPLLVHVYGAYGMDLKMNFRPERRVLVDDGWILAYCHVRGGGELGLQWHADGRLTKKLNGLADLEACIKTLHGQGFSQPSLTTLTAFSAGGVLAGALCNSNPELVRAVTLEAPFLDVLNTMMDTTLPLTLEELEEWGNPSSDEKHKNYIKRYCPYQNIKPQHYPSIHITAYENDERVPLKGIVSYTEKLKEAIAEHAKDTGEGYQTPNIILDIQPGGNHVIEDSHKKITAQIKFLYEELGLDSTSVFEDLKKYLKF
MT1-MMP act inh – MT1-MMP (human) activation inhibition; P50281; HT1080 RFP-PRO-GFP cells, GFP/RFP ratio fluorescence, overnight; percent of plate control window, DMSO zero; GFP/RFP ratio change, % at 20 µM; 0.061% of 360,000 active; AID 651647;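 active = GFP/RFP ratio change of at least 30% with cell ATP level not reduced by more than half and red fluorescence within 50% of control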
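Test system: HT1080 RFP-PRO-GFP cells; Benchmarks: DMSO and RFP-L50D-GFP cell wells; Timing: cells overnight before dosing, compound overnight, 37 °C, 5% CO2; Compound: one 20 µM compound dose with 1% DMSO; Read-out: GFP/RFP fluorescence ratio.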
E coli Lon inh – E. coli protease La inhibition. purified E. coli Lon protease, fluorescence polarization. inhibition, % at 7.94 µM. AID 602123. 0.42% of 360,000 active. P0A9M0; in the data active = inhibition above about 13%, passing the limit was not always enough;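 also: 0% = enzyme with probe and DMSO and 100% = no enzyme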
Active calls of the source: *; i = inactive; . = no result given.

SMILES | SKN-1 inh | iPSC survival up | Tb MetRS inh | PREPL inhibitor | MT1-MMP act inh | E coli Lon inh
Cc1ccc(-c2cc(-c3cccc(F)c3)n[nH]2)c(O)c1 | 29 | -1 | 0 | -8 | 0 | -5
COc1cc([N+](=O)[O-])cc(/C=C2/SC(=S)N(Cc3ccccc3)C2=O)c1O | 52* | 0 | -1 | -71 | 4 | -30
O=C(COC(=O)c1ccccc1C(=O)c1ccc(Cl)c([N+](=O)[O-])c1)NC1CC1 | 4 | 36* | 1 | -3 | -27 | -2
Cc1cccc(C)c1NC(=O)CSc1nnc(-c2ccco2)c(-c2ccco2)n1 | 19 | -2 | 0 | 17 | -19 | 87*
COc1cc(/C=C2/C(C)=C(C#N)c3nc(N)c(C#N)c(C)c32)ccc1OCC(=O)O | . | . | . | 14 | . | .
Clc1ccccc1-c1nnc(-c2ccccc2Cl)o1 | 67* | -2 | 0 | -2 | -2 | -5
CCOC(=O)c1[nH]c2ccc(OC)cc2c1NC(=S)N1CCN(c2ccccc2)CC1 | 8 | -1 | 0 | 57* | 2 | 5
Cc1cccc(NS(=O)(=O)c2ccc3c(c2)NC(=O)CO3)c1C | 0 | 0 | -1 | -5 | -4 | 2
C[n+]1ccc(/C=C/c2ccccc2O)c2ccccc21 | 4 | -2 | 0 | 20 | -6 | -1
O=C(O)c1ccc2c(c1)CCCN2 | 38* | -1 | 0 | 5 | -3 | 14
c1ccc(-c2noc(-c3ccc4ccccc4c3)n2)nc1 | 42* | -3 | -1 | -6 | 1 | 2
O=C(Nc1ccc(Cl)cc1Cl)c1ccc(Br)o1 | 36* | -1 | -1 | -6 | 1 | -8
Cc1ccc(N2CCN(S(=O)(=O)c3ccc4oc(=O)ccc4c3)CC2)c(C)c1 | 43* | 0 | -1 | -56 | 3 | 5
Brc1cccc(CNc2nc3ccccc3n2CCN2CCCCC2)c1 | 3 | -1 | 4 | 52* | 3 | -1
CCCCN1C(=O)/C(=C/C=C2\SCCN2C)SC1=S | 48* | 2 | 0 | . | -103 | i
NC(=O)CC(NC(=O)c1ccccc1)C(=O)O (centres undefined) | -3 | 20* | -1 | 0 | 3 | -1
COc1ccc(C(C)=O)cc1CN1C(=O)C(C)ON=C1c1cccc(C(F)(F)F)c1 (centres undefined) | 35* | -2 | -1 | . | 2 | 8
Cn1cc(C(=O)NCCN2CCN(c3cccc(Cl)c3)CC2)c2c3ccccc3n(C)c2c1=O | 70 | 2 | 0 | 46* | 1 | 8
C#CCOCCOCCOCCNc1nc(N2CCN(C(=O)CCCCCCCCCCNC(=O)[C@H](CCCCN)n3cc(CCO)nn3)CC2)nc(N2CCN(C(=O)CCCCCCCCCCNC(=O)[C@H](CCCCN)n3cc(CCCC(=O)O)nn3)CC2)n1 | -7 | 4 | 0 | 28 | 6 | 6
O=C(COC(=O)c1ccccc1)NCC1CCCO1 (centres undefined) | 8 | 1 | -1 | 11 | 9 | -3
C[C@@H](C(=O)NC1CCN(Cc2ccccc2)CC1)N1C(=O)N2CCc3c([nH]c4ccccc34)[C@@]2(C)C1=O | -2 | 0 | -1 | 16 | 1 | -7
COc1cccc(C(C(=O)NC2CCCC2)N2CCN(c3ncccc3C#N)CC2)c1OC (centres undefined) | -6 | . | 0 | . | 3 | .
CCc1cc(-c2cnnn2Cc2ccccc2)ccc1-c1cn(CC(C)C)nn1 | 2 | 6 | 1 | . | 1 | -5
c1ccc(-c2noc(-c3cccc4ccccc34)n2)cc1 | 37* | 9 | -1 | -1 | -3 | -2
Cc1ccc(CN2C(=O)N/C(=C\c3ccc(N4CCOCC4)cc3)C2=O)cc1 | 6 | -1 | -1 | 71* | -3 | -29
SMILES | SKN-1 inh | iPSC survival up | Tb MetRS inh | PREPL inhibitor | MT1-MMP act inh | E coli Lon inh
CCN(CC)C(=O)[C@H]1CC(CC(=O)NCCCn2ccnc2)C(=O)N2CCc3c([nH]c4ccc(OC)cc34)[C@]12C (some centres undefined) | -3 | 0 | 0 | . | 0 | -12
COc1cc(/C=C(/C#N)c2nc3ccccc3[nH]2)ccc1OC(=O)c1ccco1 | 11 | -2 | 1 | 83* | -298 | -36
O=S(=O)(c1cccc2cnccc12)N1CCCNCC1 | -5 | 58* | 0 | -4 | -13 | 3
CCOc1ccc(-c2cc(CCCC(=O)NCc3ccc(C)cc3)no2)cc1 | 4 | 1 | 0 | -9 | 1 | -5
C#CCOCCOCCOCCNc1nc(N2CCN(C(=O)CCCCCCCCCCNC(=O)[C@@H](CCC(=O)O)n3cc(CCCCCN)nn3)CC2)nc(N2CCN(C(=O)CCCCCCCCCCNC(=O)[C@H](CCCCN)n3cc(C[C@@H](C)CC)nn3)CC2)n1 | 9 | -3 | 0 | 31 | 5 | 1
COc1ccccc1NC(=O)CSc1nnc(-c2ccncc2)o1 | 40* | 7 | -1 | 6 | -2 | -5
CCCCNC(=S)Nc1ccc(C(F)(F)F)cc1 | 18 | 0 | 0 | 18 | 3 | 0
COc1ccc(N(C(=O)CNC(=O)c2ccco2)C(C(=O)NC2CCCCC2)c2cccnc2)cc1 (centres undefined) | 38* | 0 | 0 | 0 | -2 | 5
C#CCOCCOCCOCCNc1nc(N2CCN(C(=O)CCCCCCCCCCNC(=O)[C@H](CCCCN)n3cc(C[C@@H](C)CC)nn3)CC2)nc(N2CCN(C(=O)CCCCCCCCCCNC(=O)[C@H](CCCN=C(N)N)n3cc(C[C@@H](C)CC)nn3)CC2)n1 | 17 | -5 | 0 | 66* | 5 | 6
N#CCC(=O)Nc1ccccc1C(=O)O | 28 | 4 | 0 | -3 | -2 | -1
O=C(CSc1nnc(-c2ccco2)c(-c2ccco2)n1)Nc1ccccc1 | 4 | 2 | 0 | 17 | -9 | 157*
CC(C)c1nc(SCC(=O)Nc2cccc3ccccc23)n[nH]1 | -1 | -4 | 1 | 14 | 2 | -6
COc1ccc(/C=N/NC2=NS(=O)(=O)c3ccccc32)cc1 | 4 | -1 | 0 | -3 | 1 | -20
COCCn1c(SCC(=O)NCc2ccc(F)cc2)nc2ccccc21 | 4 | 0 | -1 | -3 | 0 | -2
COC(=O)Cn1c(O)c(N=NC(=O)CNC(=O)COc2cccc(C)c2)c2ccccc21 | 11 | 0 | 0 | 13 | -3 | 4
O=C(CN1CCN(C/C=C/c2ccccc2)CC1)Nc1cc([N+](=O)[O-])ccc1Cl | -5 | -1 | 0 | 49* | 2 | 5
CCc1cc(C(=O)OC)c(NC(=O)CN2CCN(C(=O)C3CCCO3)CC2)s1 (centres undefined) | 10 | 1 | -1 | 0 | -1 | 4

Bioassay records deposited in PubChem BioAssay by several laboratories.
